This is an account of results in ChEMBL document CHEMBL4196106, “From Naproxen Repurposing to Naproxen Analogues and Their Antiviral Activity against Influenza A Virus” (J Med Chem, 2018).

In general, IC50 refers to the concentration needed to halve the response being measured.

Activity calls are given as the source filed them. The rule behind the calls is not given here.

For data set [1], the system named is Influenza A virus. Nature of the data set: Inhibition of Influenza A virus nucleoprotein/polymerase acidic protein (1 to 27 residues) complex formation at 100 nM by surface plasmon resonance analysis. Put shortly:
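Biotinylated PA(1-27) was captured on the chip at about 1500 RU, with a scrambled peptide on the same chip at similar RU. NP (12–2500 nM), alone or as NP-DNA complex, was injected with or without compound up to 50 µM. Running buffer was 20 mM Tris-HCl pH 7.4, 300 mM NaCl, 0.005% P20, at 25 °C and 30 µl/min. Regeneration used guanidinium chloride then 10 mM NaOH.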
On the technique in general: Surface plasmon resonance follows binding to a sensor surface in real time, without labels.

A short description of data set [2]: Selectivity index, ratio of CC50 for human A549 cells to IC50 for Influenza A virus (A/Udorn/1972 (H3N2)) after 18 hrs. Format: toxicity. Particulars: read-out: Ratio CC50/IC50.
Data set [3] deals with Influenza A virus. Kind of data set: Stabilization of Influenza A virus nucleoprotein assessed as melting temperature at 5 to 15 uM measured for 10 mins.
Data set [4] deals with Influenza A virus. Nature of the data set: Antiviral activity against Influenza A virus (A/Puerto Rico/8/1934(H1N1)) infected in C57BL/6J mouse assessed as decrease in viral load in bronchoalveolar lavage at 8 mg/mouse/day, ip qd treated up to day 2 starting at 5 to 10 mins post infection relative to control. The format is functional. Put shortly: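 Female C57BL/6J mice, 5–6 weeks old, were anaesthetised with ketamine/xylazine (43/5 mg/kg) and inoculated intranasally with A/PR/8/34 at 500 PFU. Treatment was i.p. once daily on days 0, 1 and 2, starting 5–10 min after inoculation; 1 mg/mouse is 50 mg/kg and 8 mg/mouse is 400 mg/kg. BAL infectious titre was measured by plaque assay against saline-treated mice.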

Data set [5] deals with Influenza A virus. Nature of the data set: Antiviral activity against Influenza A virus (A/Udorn/1972 (H3N2)) infected in MDCK cells at MOI of 2 assessed as decrease in viral load after 18 hrs by immunofluorescence analysis. Format: functional, organism-based. In outline:
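MDCK or A549 cells, 0.32 x 10^6 per well, were held 24 h serum-free to 80% confluence and then infected at MOI 2. Compound (0.1–500 µM) or vehicle was added right after virus adsorption. At 18 h, viral NP was read by immunofluorescence and corrected for cell number by DAPI. Runs were in triplicate, repeated at least twice, and IC50 came from a dose-response fit.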

Another data set has as its system MDCK. Kind of data set: Inhibition of nucleoprotein/polymerase acidic protein (1 to 27 residues) interaction in Influenza A virus (A/WSN/1933 (H1N1)) infected in MDCK cells by Western blot analysis. The format is cell-based. Put shortly: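 MDCK cells were infected with A/WSN/33 at MOI 2 for 18 h and lysed in PBS with protease inhibitors and 0.5% NP40 by freezing; nucleic acids were not digested. Streptavidin beads loaded with 250 µM biotinylated PA(1-27) were incubated with the lysate 18 h at 4 °C, with or without compound. Bound NP was detected by anti-NP monoclonal western blot.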
(Immunoblotting shows a protein as a band on a membrane.)

Data set [6] in a line: Selectivity index, ratio of CC50 for MDCK cells to IC50 for Influenza A virus (A/WSN/1933(H1N1)) infected in MDCK cells at MOI of 2 after 18 hrs. Particulars: dog, read-out: Ratio CC50/IC50. Format: toxicity, cell-based.
In data set [7] the test system is Influenza A virus. Kind of data set: Antiviral activity against pandemic Influenza A virus (A/Netherlands/602/09(H1N1)) infected in MDCK cells at MOI of 10^-3 assessed as decrease in viral load after 18 hrs by immunofluorescence analysis. The format is functional, organism-based.
The test system of data set [8] is Influenza A virus. Nature of the data set: Antiviral activity against Influenza A virus (A/Puerto Rico/8/1934(H1N1)) infected in C57BL/6J mouse assessed as recovery of weight loss at 8 mg/mouse/day, ip qd […] starting at 5 to 10 mins post infection measured up to day 12. The format is functional, organism-based.

For the molecule `COc1ccc2cc(-c3c(C(=O)[O-])cccc3C(=O)[O-])ccc2c1.[Na+].[Na+]`, the inhibition result in the data set on Influenza A virus [1] was “Active”. Further, the selectivity ratio at 18 h in data set [2] worked out at 520; in data set [6] it was 684. The Tm in the data set on Influenza A virus [3] worked out at 46 °C. For the same molecule, in the data set with Influenza A virus [4], the “fold change (FC)” value turned out to be 120. For the same molecule, the results for the IC50 in the data set on Influenza A virus [5] and in the data set on Influenza A virus [7] were 20 µM and 1.8 µM, respectively. For the same molecule, the “inhibition (active/not active)” value with MDCK was “Active”. The result in the data set with Influenza A virus [8] was Active.
